From ChEMBL document CHEMBL4152188, “Design, synthesis and biological evaluation of C(4) substituted monobactams as antibacterial agents against multidrug-resistant Gram-negative bacteria” (Eur J Med Chem, 2018)
Values after ≈ are worked out from the molar mass of the structure shown.

Experiments:
Format in all cases: functional
[1] = tested on: Escherichia coli; assay: Antibacterial activity against extended-spectrum beta-lactamase producing Escherichia coli isolate 212648 after 18 hrs by CLSI broth microdilution method; settings: isolate 212648, 18 h
[2] = tested on: Escherichia coli; assay: Selectivity index, ratio of MIC for against extended-spectrum beta-lactamase producing Escherichia coli isolate 208687 to MIC for extended-spectrum beta-lactamase producing Escherichia coli isolate 208687 in presence of BPL
[3] = tested on: Escherichia coli; assay: Antibacterial activity against Escherichia coli isolate 210737 after 18 hrs by CLSI broth microdilution method; settings: isolate 210737, 18 h
[4] = tested on: Escherichia coli; assay: Antibacterial activity against extended-spectrum beta-lactamase producing Escherichia coli isolate 208687 after 18 hrs by CLSI broth microdilution method; settings: isolate 208687, 18 h
[5] = tested on: Escherichia coli; assay: Antibacterial activity against extended-spectrum beta-lactamase producing Escherichia coli isolate 208687 after 18 hrs in presence of BPL by CLSI broth microdilution method; settings: isolate 208687, 18 h
Outline: (§1)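 CLSI broth microdilution against clinical isolates (ESBL E. coli, KPC-2 MDR K. pneumoniae, IMP-4 MDR P. aeruginosa; five per species). Iron limitation: Mueller-Hinton broth supplemented with 16 mg/liter 2,2'-bipyridyl to complex iron and induce iron uptake systems. Read-out: MIC.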

[6] = tested on: Escherichia coli; assay: Antibacterial activity against Escherichia coli isolate 210737 after 18 hrs in presence of BPL by CLSI broth microdilution method; settings: isolate 210737, 18 h; outline: as §1
[7] = tested on: Escherichia coli; assay: Selectivity index, ratio of MIC for against Escherichia coli isolate 210737 to MIC for Escherichia coli isolate 210737 in presence of BPL
[8] = tested on: Escherichia coli; assay: Antibacterial activity against extended-spectrum beta-lactamase producing Escherichia coli isolate 212648 after 18 hrs in presence of BPL by CLSI broth microdilution method; settings: isolate 212648, 18 h; outline: as §1
[9] = tested on: Escherichia coli; assay: Selectivity index, ratio of MIC for against extended-spectrum beta-lactamase producing Escherichia coli isolate 212648 to MIC for extended-spectrum beta-lactamase producing Escherichia coli isolate 212648 in presence of BPL
[10] = tested on: Escherichia coli; assay: Antibacterial activity against extended-spectrum beta-lactamase producing Escherichia coli isolate 209285 after 18 hrs by CLSI broth microdilution method; settings: isolate 209285, 18 h
[11] = tested on: Escherichia coli; assay: Antibacterial activity against extended-spectrum beta-lactamase producing Escherichia coli isolate 209285 after 18 hrs in presence of BPL by CLSI broth microdilution method; settings: isolate 209285, 18 h; outline: as §1
[12] = tested on: Escherichia coli; assay: Selectivity index, ratio of MIC for against extended-spectrum beta-lactamase producing Escherichia coli isolate 209285 to MIC for extended-spectrum beta-lactamase producing Escherichia coli isolate 209285 in presence of BPL
[13] = tested on: Escherichia coli; assay: Antibacterial activity against extended-spectrum beta-lactamase producing Escherichia coli isolate 106342 after 18 hrs by CLSI broth microdilution method; settings: isolate 106342, 18 h
[14] = tested on: Escherichia coli; assay: Antibacterial activity against extended-spectrum beta-lactamase producing Escherichia coli isolate 106342 after 18 hrs in presence of BPL by CLSI broth microdilution method; settings: isolate 106342, 18 h; outline: as §1
[15] = tested on: Escherichia coli; assay: Selectivity index, ratio of MIC for against extended-spectrum beta-lactamase producing Escherichia coli isolate 106342 to MIC for extended-spectrum beta-lactamase producing Escherichia coli isolate 106342 in presence of BPL
[16] = tested on: Klebsiella pneumoniae; assay: Antibacterial activity against KPC-2 producing Klebsiella pneumoniae isolate 212423 after 18 hrs by CLSI broth microdilution method; settings: isolate 212423, 18 h
[17] = tested on: Klebsiella pneumoniae; assay: Antibacterial activity against KPC-2 producing Klebsiella pneumoniae isolate 212423 after 18 hrs in presence of BPL by CLSI broth microdilution method; settings: isolate 212423, 18 h; outline: as §1
[18] = tested on: Klebsiella pneumoniae; assay: Selectivity index, ratio of MIC for against KPC-2 producing Klebsiella pneumoniae isolate 212423 to MIC for against KPC-2 producing Klebsiella pneumoniae isolate 212423 in presence of BPL
[19] = tested on: Klebsiella pneumoniae; assay: Antibacterial activity against KPC-2 producing Klebsiella pneumoniae isolate 209632 after 18 hrs by CLSI broth microdilution method; settings: isolate 209632, 18 h
[20] = tested on: Klebsiella pneumoniae; assay: Antibacterial activity against KPC-2 producing Klebsiella pneumoniae isolate 209632 after 18 hrs in presence of BPL by CLSI broth microdilution method; settings: isolate 209632, 18 h; outline: as §1
[21] = tested on: Klebsiella pneumoniae; assay: Selectivity index, ratio of MIC for against KPC-2 producing Klebsiella pneumoniae isolate 209632 to MIC for against KPC-2 producing Klebsiella pneumoniae isolate 209632 in presence of BPL
[22] = tested on: Klebsiella pneumoniae; assay: Antibacterial activity against KPC-2 producing Klebsiella pneumoniae isolate 209735 after 18 hrs by CLSI broth microdilution method; settings: isolate 209735, 18 h
[23] = tested on: Klebsiella pneumoniae; assay: Antibacterial activity against KPC-2 producing Klebsiella pneumoniae isolate 209735 after 18 hrs in presence of BPL by CLSI broth microdilution method; settings: isolate 209735, 18 h; outline: as §1
[24] = tested on: Klebsiella pneumoniae; assay: Selectivity index, ratio of MIC for against KPC-2 producing Klebsiella pneumoniae isolate 209735 to MIC for against KPC-2 producing Klebsiella pneumoniae isolate 209735 in presence of BPL
[25] = tested on: Klebsiella pneumoniae; assay: Antibacterial activity against KPC-2 producing Klebsiella pneumoniae isolate 212232 after 18 hrs by CLSI broth microdilution method; settings: isolate 212232, 18 h
[26] = tested on: Klebsiella pneumoniae; assay: Antibacterial activity against KPC-2 producing Klebsiella pneumoniae isolate 212232 after 18 hrs in presence of BPL by CLSI broth microdilution method; settings: isolate 212232, 18 h; outline: as §1
[27] = tested on: Klebsiella pneumoniae; assay: Selectivity index, ratio of MIC for against KPC-2 producing Klebsiella pneumoniae isolate 212232 to MIC for against KPC-2 producing Klebsiella pneumoniae isolate 212232 in presence of BPL
[28] = tested on: Klebsiella pneumoniae; assay: Antibacterial activity against KPC-2 producing Klebsiella pneumoniae isolate 212229 after 18 hrs by CLSI broth microdilution method; settings: isolate 212229, 18 h
[29] = tested on: Klebsiella pneumoniae; assay: Antibacterial activity against KPC-2 producing Klebsiella pneumoniae isolate 212229 after 18 hrs in presence of BPL by CLSI broth microdilution method; settings: isolate 212229, 18 h; outline: as §1
[30] = tested on: Klebsiella pneumoniae; assay: Selectivity index, ratio of MIC for against KPC-2 producing Klebsiella pneumoniae isolate 212229 to MIC for against KPC-2 producing Klebsiella pneumoniae isolate 212229 in presence of BPL
[31] = tested on: Pseudomonas aeruginosa; assay: Antibacterial activity against IMP-4 producing Pseudomonas aeruginosa isolate 212886 after 18 hrs by CLSI broth microdilution method; settings: isolate 212886, 18 h
[32] = tested on: Pseudomonas aeruginosa; assay: Antibacterial activity against IMP-4 producing Pseudomonas aeruginosa isolate 212886 after 18 hrs in presence of BPL by CLSI broth microdilution method; settings: isolate 212886, 18 h; outline: as §1
[33] = tested on: Pseudomonas aeruginosa; assay: Antibacterial activity against IMP-4 producing Pseudomonas aeruginosa isolate 209471 after 18 hrs by CLSI broth microdilution method; settings: isolate 209471, 18 h
[34] = tested on: Pseudomonas aeruginosa; assay: Antibacterial activity against IMP-4 producing Pseudomonas aeruginosa isolate 209471 after 18 hrs in presence of BPL by CLSI broth microdilution method; settings: isolate 209471, 18 h; outline: as §1
[35] = tested on: Pseudomonas aeruginosa; assay: Antibacterial activity against IMP-4 producing Pseudomonas aeruginosa isolate 208247 after 18 hrs by CLSI broth microdilution method; settings: isolate 208247, 18 h
[36] = tested on: Pseudomonas aeruginosa; assay: Antibacterial activity against IMP-4 producing Pseudomonas aeruginosa isolate 208247 after 18 hrs in presence of BPL by CLSI broth microdilution method; settings: isolate 208247, 18 h; outline: as §1
[37] = tested on: Pseudomonas aeruginosa; assay: Antibacterial activity against IMP-4 producing Pseudomonas aeruginosa isolate 209321 after 18 hrs by CLSI broth microdilution method; settings: isolate 209321, 18 h
[38] = tested on: Pseudomonas aeruginosa; assay: Antibacterial activity against IMP-4 producing Pseudomonas aeruginosa isolate 209321 after 18 hrs in presence of BPL by CLSI broth microdilution method; settings: isolate 209321, 18 h; outline: as §1
[39] = tested on: Pseudomonas aeruginosa; assay: Antibacterial activity against IMP-4 producing Pseudomonas aeruginosa isolate 207272 after 18 hrs by CLSI broth microdilution method; settings: isolate 207272, 18 h
[40] = tested on: Pseudomonas aeruginosa; assay: Antibacterial activity against IMP-4 producing Pseudomonas aeruginosa isolate 207272 after 18 hrs in presence of BPL by CLSI broth microdilution method; settings: isolate 207272, 18 h; outline: as §1
[41] = tested on: Pseudomonas aeruginosa; assay: Selectivity index, ratio of MIC for against IMP-4 producing Pseudomonas aeruginosa isolate 208247 to MIC for against IMP-4 producing Pseudomonas aeruginosa isolate 208247 in presence of BPL
[42] = tested on: Pseudomonas aeruginosa; assay: Selectivity index, ratio of MIC for against IMP-4 producing Pseudomonas aeruginosa isolate 207272 to MIC for against IMP-4 producing Pseudomonas aeruginosa isolate 207272 in presence of BPL

Compound: CC(C)C(O/N=C(\C(=O)NC1C(=O)N(S(=O)(=O)O)C12CCOCC2)c1csc(N)n1)c1cc(=O)c(O)cn1O (configuration not stated)
- MIC [1]: 8 µg/mL (≈ 13.6 µM)
- Selectivity Index [2]: 4
- MIC [3]: 1 µg/mL (≈ 1.7 µM)
- MIC [4]: 4 µg/mL (≈ 6.82 µM)
- MIC [5]: 1 µg/mL
- MIC [6]: 1 µg/mL
- Selectivity Index [7]: 1
- MIC [8]: 2 µg/mL
- Selectivity Index [9]: 4
- MIC [10]: 16 µg/mL (≈ 27.3 µM)
- MIC [11]: 8 µg/mL
- Selectivity Index [12]: 2
- MIC [13]: 8 µg/mL (≈ 13.6 µM)
- MIC [14]: 4 µg/mL
- Selectivity Index [15]: 2
- MIC [16]: 4 µg/mL (≈ 6.82 µM)
- MIC [17]: 2 µg/mL
- Selectivity Index [18]: 2
- MIC [19]: 4 µg/mL (≈ 6.82 µM)
- MIC [20]: 1 µg/mL
- Selectivity Index [21]: 4
- MIC [22]: 4 µg/mL (≈ 6.82 µM)
- MIC [23]: 1 µg/mL
- Selectivity Index [24]: 4
- MIC [25]: 2 µg/mL (≈ 3.41 µM)
- MIC [26]: 0.06 µg/mL
- Selectivity Index [27]: 32
- MIC [28]: 8 µg/mL (≈ 13.6 µM)
- MIC [29]: 1 µg/mL
- Selectivity Index [30]: 8
- MIC [31]: > 64 µg/mL
- MIC [32]: > 64 µg/mL
- MIC [33]: > 64 µg/mL
- MIC [34]: > 64 µg/mL
- MIC [35]: > 64 µg/mL
- MIC [36]: 64 µg/mL
- MIC [37]: > 64 µg/mL
- MIC [38]: > 64 µg/mL
- MIC [39]: > 64 µg/mL
- MIC [40]: 64 µg/mL

Compound: Cc1csc(SC[C@@H]2[C@H](NC(=O)/C(=N\OC(c3cc(=O)c(O)cn3O)C(C)C)c3csc(N)n3)C(=O)N2S(=O)(=O)O)n1 (some centres not stated)
- MIC [1]: 1 µg/mL (≈ 1.52 µM)
- Selectivity Index [2]: 8
- MIC [3]: 0.5 µg/mL (≈ 0.758 µM)
- MIC [4]: 2 µg/mL (≈ 3.03 µM)
- MIC [5]: 0.25 µg/mL
- MIC [6]: 0.25 µg/mL
- Selectivity Index [7]: 2
- MIC [8]: 1 µg/mL
- Selectivity Index [9]: 1
- MIC [10]: 2 µg/mL (≈ 3.03 µM)
- MIC [11]: 1 µg/mL
- Selectivity Index [12]: 2
- MIC [13]: 2 µg/mL (≈ 3.03 µM)
- MIC [14]: 2 µg/mL
- Selectivity Index [15]: 1
- MIC [16]: 2 µg/mL (≈ 3.03 µM)
- MIC [17]: 1 µg/mL
- Selectivity Index [18]: 2
- MIC [19]: 1 µg/mL (≈ 1.52 µM)
- MIC [20]: 0.5 µg/mL
- Selectivity Index [21]: 2
- MIC [22]: 2 µg/mL (≈ 3.03 µM)
- MIC [23]: 2 µg/mL
- Selectivity Index [24]: 1
- MIC [25]: 2 µg/mL (≈ 3.03 µM)
- MIC [26]: 1 µg/mL
- Selectivity Index [27]: 2
- MIC [28]: 1 µg/mL (≈ 1.52 µM)
- MIC [29]: 0.5 µg/mL
- Selectivity Index [30]: 2
- MIC [31]: > 64 µg/mL
- MIC [32]: > 64 µg/mL
- MIC [33]: > 64 µg/mL
- MIC [34]: > 64 µg/mL
- MIC [35]: 64 µg/mL (≈ 97 µM)
- MIC [36]: 64 µg/mL
- Selectivity Index [41]: 1
- MIC [37]: > 64 µg/mL
- MIC [38]: > 64 µg/mL
- MIC [39]: 64 µg/mL (≈ 97 µM)
- MIC [40]: 64 µg/mL
- Selectivity Index [42]: 1
